Test results: ChEMBL document CHEMBL4477186, “Structurally Diverse Metabolites from the Soft Coral Sinularia verruca Collected in the South China Sea” (J Nat Prod, 2016)
Activity calls are given as the source filed them. No cut-off for these calls is given here.

What was measured:
Peritoneal macrophage [1] = assay: Antiinflammatory activity against C57BL6J mouse peritoneal macrophages assessed as inhibition of LPS-induced NO production at 30 uM incubated for 1 hr followed by stimulation with LPS for 24 hrs by Griess assay; type: functional
Method in brief: (§1)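 Mouse peritoneal macrophages stimulated with lipopolysaccharide; nitric oxide production measured following an earlier protocol. Test compounds taken from 30 mM DMSO stocks and diluted to 1–30 μM final. Dexamethasone in DMSO served as positive control.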

[2] = system: Human immunodeficiency virus 1; assay: Antiviral activity against HIV1 infected in human CEM-SS cells assessed as inhibition of virus-induced cytopathic effect after 6 days by XTT assay; type: functional, organism-based; settings: for EC50: Human immunodeficiency virus 1, CEM-SS, 144 h
Method in brief: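 NCI XTT-tetrazolium primary anti-HIV screen. CEM-SS cells kept in phenol red-free RPMI 1640 with 5% FBS, gentamicin and 2 mM L-glutamine; 1 × 10⁴ cells per well infected with HIV-1 RF (Haitian variant) at MOI 0.6. Compounds predissolved in DMSO, diluted in medium; AZT positive control. Quadruplicate infected wells, 6 days, 37 °C, 5% CO₂; cell growth by XTT; EC50 and maximal protection derived.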

Peritoneal macrophage [3] = assay: Antiinflammatory activity against C57BL6J mouse peritoneal macrophages assessed as inhibition of LPS-induced NO production incubated for 1 hr followed by stimulation with LPS for 24 hrs by Griess assay; type: functional, cell-based; method in brief: as §1
CEM-SS = assay: Cytotoxicity against human CEM-SS cells assessed as growth inhibition after 6 days by XTT assay; type: cell-based; settings: 144 h
Method in brief: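 Uninfected CEM-SS cells (1 × 10⁴ per well, duplicate wells) grown alongside the infected cultures in phenol red-free RPMI 1640 with 5% FBS, gentamicin and 2 mM L-glutamine. Compounds diluted from DMSO into medium. Incubation 6 days at 37 °C under 5% CO₂; growth estimated by XTT read-out; IC50 derived.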

| Compound | inhibition at 30 µM (Peritoneal macrophage [1]) | inhibition [2] | IC50 (Peritoneal macrophage [3]) | IC50 (CEM-SS) | %max [2] | EC50 [2] |
| --- | --- | --- | --- | --- | --- | --- |
| CCOC(=O)CC[C@]1(O)OC(=O)C(C)=C1C | < 50% | inactive | – | – | – | – |
| CCO[C@@]1(CCCCCCCCCCCCC(=O)O)OC(=O)C(C)=C1C | < 50% | inactive | – | – | – | – |
| CCCC[C@@H]1C(=O)C(C)=C(C)[C@]1(O)CCC(=O)OCC | – | inactive | 24 µM | – | – | – |
| COC(=O)C(C)CCCC(C)(O)CCC1=C(C)C(=O)C(C)=C(C)C1=O (stereo not given) | < 50% | inactive | – | – | – | – |
| CCOC(=O)C1=CN2CC[C@]3(O)c4ccccc4N([C@H]1C)[C@H]23 | < 50% | inactive | – | – | – | – |
| COC(=O)C(C)CCCC1(C)CCc2c(C)c(O)c(C)c(C)c2O1 (stereo not given) | < 50% | inactive | – | – | – | – |
| CCOC(=O)CCCCCCCCCCCC[C@]1(O)OC(=O)C(C)=C1C | < 50% | inactive | – | – | – | – |
| CCCCC[C@@]1(O)C(C)=C(C)C(=O)[C@H]1CO (relative stereo) | – | – | 28 µM | 79 µM | 86% | 34 µM |
| CCCCC[C@@]1(O)C(C)=C(C)C(=O)[C@H]1COCC (relative stereo) | – | – | 26 µM | 66 µM | 75% | 30 µM |
| CCCC[C@@H]1C(=O)C(C)=C(C)[C@]12CCC(=O)O2 | < 50% | inactive | – | – | – | – |
| CC1=C[C@@]2(C=C(C)[C@@H]3CC[C@@]4(C)Oc5cc(C)c(O)cc5[C@@H]2[C@@H]34)OC1=O | < 50% | inactive | – | – | – | – |
| C[C@@H]1CC[C@]2(O)O[C@]13CC(C)(C)CC3=C[C@@]2(C)O | < 50% | inactive | – | – | – | – |
| CCCCC[C@]1(O)OC(=O)C(C)=C1C | < 50% | inactive | – | – | – | – |
| C=C1C(=O)C(C)=C(C)[C@@]1(O)CCCCC | < 50% | – | – | 6.3 µM | 52% | 5.8 µM |
| C/C1=C/C2=C(CC(C)(C)C2)[C@H](C)CC[C@@H]1O | < 50% | inactive | – | – | – | – |
| CC(=O)CC/C=C(/C)C[C@@H]1CC(C)(C)CC1=O | < 50% | inactive | – | – | – | – |
| C/C(=C\CC[C@]1(C)C=Cc2cc(O)c(C)cc2O1)Cc1cc(C)co1 [CAPILLOBENZOPYRANOL] | < 50% | inactive | – | – | – | – |
